One assay deals with Histone deacetylase. Nature of the assay: Inhibition of in vitro enzyme activity measured in partially purified rat liver Histone deacetylase preparation. Type of assay: tissue-based.
The target of the next assay is T1, Histone deacetylase HD2 (Zea mays, UniProt Q94F81).
T1 sequence (Q94F81 whole entry): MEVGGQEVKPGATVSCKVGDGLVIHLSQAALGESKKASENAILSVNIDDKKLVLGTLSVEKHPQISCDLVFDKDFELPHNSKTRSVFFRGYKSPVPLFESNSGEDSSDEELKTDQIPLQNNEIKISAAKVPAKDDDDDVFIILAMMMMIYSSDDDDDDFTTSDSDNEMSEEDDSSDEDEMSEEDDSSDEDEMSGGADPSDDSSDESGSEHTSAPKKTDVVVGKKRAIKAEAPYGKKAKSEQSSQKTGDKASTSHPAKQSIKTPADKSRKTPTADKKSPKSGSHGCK
The experiment in a line: Inhibition of in vitro enzyme activity measured in a highly purified maize Histone deacetylase 2 preparation.

Assay [1] has as its system Friend leukemia cell line. Nature of the assay: Tested […] for the inhibition of proliferation of friend leukemic cells. Type of assay: functional. As to conditions: Mus musculus. In a few lines: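 MEL DS19 murine erythroleukemia (Friend) cells, log phase, kept in DMEM with 10% FBS and penicillin/streptomycin at 37 °C in 5% CO2. Seeded at 4 × 10⁴ cells/well with serial compound dilutions; screened at 10 and 50 µM, then dose-response. DMSO at 0.1% in controls. Cells counted by Casy counter after 72 h. Proliferation given as percent of solvent control.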

Where only a bound is given, the exact number is not on record here.

What is called IC50 is the concentration that inhibits the measured activity by half.

For the compound `O=C(CCCCCCC(=O)N[C@@H](Cc1ccccc1)C(=O)NCCc1ccccc1)NO`, the figures for the IC50 (against Histone deacetylase; at Histone deacetylase HD2; in assay [1]) were 260 nM, 330 nM and 72000 nM, respectively.
The like results for `O=C(CCCCCCC(=O)N[C@@H](Cc1ccccc1)C(=O)NCCCc1ccccc1)NO` were, in that order, 1010 nM, 380 nM and 58000 nM.
Take `O=C(CCCCCCC(=O)N[C@@H](Cc1ccccc1)C(=O)N1CCCC1)NO`: the half-maximal inhibitory concentration (IC50) against Histone deacetylase is 330 nM; at Histone deacetylase HD2, 520 nM; in assay [1], greater than 100000 nM.
As for `O=C(CCCCCCC(=O)Nc1ccccc1)NO` [VORINOSTAT], the results for the half-inhibitory concentration (IC50) (on Histone deacetylase HD2; in assay [1]) were 1000 nM and 990 nM, respectively.
Consider `O=C(CCCCCCC(=O)N[C@H](Cc1ccccc1)C(=O)O)NO`, for which the 50% inhibitory concentration (IC50) against Histone deacetylase was 1540 nM; at Histone deacetylase HD2, 750 nM; in assay [1], greater than 100000 nM.
For `COC(=O)[C@H](Cc1ccc([N+](=O)[O-])cc1)NC(=O)CCCCCCC(=O)NO`, the IC50 at Histone deacetylase came to 1340 nM; against Histone deacetylase HD2 it was 850 nM; in assay [1] it was 35000 nM.
The like results for `COC(=O)[C@H](Cc1c[nH]c2ccccc12)NC(=O)CCCCCCC(=O)NO` were, in that order, 320 nM, 120 nM and 13000 nM.
The like results for `COC(=O)[C@H](Cc1ccc(OC)cc1)NC(=O)CCCCCCC(=O)NO` were, in that order, 800 nM, 250 nM and 11000 nM.
The like results for `COC(=O)[C@H](Cc1ccc(-c2ccccc2)cc1)NC(=O)CCCCCCC(=O)NO` were, in that order, 290 nM, 210 nM and 840 nM.
Turning to `O=C(CCCCCCC(=O)N[C@@H](Cc1ccccc1)C(=O)NCc1ccccc1)NO`, the IC50 at Histone deacetylase amounted to 460 nM; against Histone deacetylase HD2, 140 nM; in assay [1], 69000 nM.
The like results for `O=C(CCCCCCC(=O)N[C@H](Cc1ccccc1)C(=O)NCCc1ccccc1)NO` were, in that order, 390 nM, 340 nM and 76000 nM.
`CC(/C=C/C(=O)NO)=C\[C@@H](C)C(=O)c1ccc(N(C)C)cc1` [TRICHOSTATIN] registered a half-maximal inhibitory concentration (IC50) in assay [1] of 40 nM.
For `COC(=O)[C@H](Cc1ccccc1)NC(=O)CCCCCCC(=O)NO`, the half-maximal inhibitory concentration (IC50) stood at 800 nM against Histone deacetylase, 500 nM at Histone deacetylase HD2 and 15000 nM in assay [1].
As to `O=C(CCCCCCC(=O)NO)NO` [SUBEROHYDROXAMIC ACID], the values for the IC50 on Histone deacetylase and against Histone deacetylase HD2 were 1150 nM and 320 nM, respectively.
In the case of `O=C(CCCCCCC(=O)N[C@@H](Cc1cccc2ccccc12)C(=O)NCCc1ccccc1)NO`, the IC50 turned out to be 310 nM against Histone deacetylase, 35 nM against Histone deacetylase HD2 and 15000 nM in assay [1].
The like results for `COC(=O)[C@@H](Cc1ccccc1)NC(=O)CCCCCCC(=O)NO` were, in that order, 880 nM, 760 nM and 28000 nM.
Take `COC(=O)[C@H](Cc1cccs1)NC(=O)CCCCCCC(=O)NO`: the 50% inhibitory concentration (IC50) stood at 410 nM against Histone deacetylase, 700 nM at Histone deacetylase HD2 and 5900 nM in assay [1].
The like results for `COC(=O)[C@@H](NC(=O)CCCCCCC(=O)NO)C(C)C` were, in that order, 380 nM, 900 nM and 6200 nM.
Take `O=C(CCCCCCC(=O)N[C@@H](Cc1ccccc1)C(=O)Nc1ccccc1)NO`: the half-maximal inhibitory concentration (IC50) on Histone deacetylase worked out at 790 nM; in assay [1], 15000 nM.
Take `NC(=O)[C@H](Cc1ccccc1)NC(=O)CCCCCCC(=O)NO`: the 50% inhibitory concentration (IC50) worked out at 840 nM at Histone deacetylase, 1100 nM against Histone deacetylase HD2 and 64000 nM in assay [1].
Regarding `COC(=O)[C@H](Cc1cccc2ccccc12)NC(=O)CCCCCCC(=O)NO`, the values for the IC50 (at Histone deacetylase; at Histone deacetylase HD2; in assay [1]) were 130 nM, 360 nM and 22000 nM, respectively.
For the compound `COC(=O)[C@H](Cc1ccc2ccccc2c1)NC(=O)CCCCCCC(=O)NO`, the IC50 against Histone deacetylase was 510 nM; against Histone deacetylase HD2, 40 nM; in assay [1], 5200 nM.

For the origin of these results see ChEMBL document CHEMBL1135519, “Structure-activity relationships on phenylalanine-containing inhibitors of histone deacetylase: in vitro enzyme inhibition, induction of differentiation, and inhibition of proliferation in Friend leukemic cells” (J Med Chem, 2002).
